# Results reported in ChEMBL document CHEMBL3745673, “Synthesis, antimycobacterial screening and ligand-based molecular docking studies on novel pyrrole derivatives bearing pyrazoline, isoxazole and phenyl thiourea moieties” (Eur J Med Chem, 2016).
# Calls of active or inactive are those of the source. The rule behind the calls is not given here.
# Key:
# Staphylococcus aureus = assay: Antibacterial activity against Staphylococcus aureus after 18 hrs by broth microdilution method; assay type: functional
# In short: (§1)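 Broth microdilution; compounds dissolved in DMSO (10 mg in 1 mL), serially diluted in Mueller-Hinton medium to 0.2–100 µg/mL. MIC taken as lowest concentration giving no visible growth. DMSO solvent control at matching dilutions.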
# Escherichia coli = assay: Antibacterial activity against Escherichia coli after 18 hrs by broth microdilution method; assay type: functional; in short: as §1
# [1] = test system: Mycobacterium tuberculosis; assay: Inhibition of Mycobacterium tuberculosis His6-tagged InhA expressed in Escherichia coli BL21 using trans-2-dodecenoyl-coA as substrate at 50 uM
Structure (SMILES),MIC (Staphylococcus aureus),MIC (Escherichia coli),inhibition [1]
Clc1cccc(Cl)c1-c1cc(-c2ccc(-n3cccc3)cc2)on1,25 µg/mL,50 µg/mL,
Fc1ccc(-c2cc(-c3ccc(-n4cccc4)cc3)on2)cc1,25 µg/mL,12.5 µg/mL,
CC(=O)N1N=C(c2ccc(-n3cccc3)cc2)CC1c1ccc(Cl)cc1 (configuration not stated),25 µg/mL,50 µg/mL,
O=C(/C=C/c1ccco1)c1ccc(-n2cccc2)cc1,25 µg/mL,25 µg/mL,
c1ccc(-c2cc(-c3ccc(-n4cccc4)cc3)on2)cc1,50 µg/mL,25 µg/mL,
COc1cccc(C2CC(c3ccc(-n4cccc4)cc3)=NN2C(C)=O)c1 (configuration not stated),25 µg/mL,50 µg/mL,
Cc1ccc(C)n1-c1ccccc1NC(=S)Nc1ccc(F)cc1,0.8 µg/mL,0.8 µg/mL,
Cc1ccc(C)n1-c1ccccc1NC(=S)Nc1cccc(Br)c1,0.2 µg/mL,0.2 µg/mL,
COc1ccc(C2CC(c3ccc(-n4cccc4)cc3)=NN2C(C)=O)cc1OC (configuration not stated),25 µg/mL,12.5 µg/mL,
CC(=O)N1N=C(c2ccc(-n3cccc3)cc2)CC1c1ccc(F)cc1 (configuration not stated),12.5 µg/mL,12.5 µg/mL,
O=C(O)c1cn(C2CC2)c2cc(N3CCNCC3)c(F)cc2c1=O [CIPROFLOXACIN],0.15 µg/mL,,
Oc1cc(Cl)ccc1Oc1ccc(Cl)cc1Cl,,,> 99%
COc1cccc(/C=C/C(=O)c2ccc(-n3cccc3)cc2)c1,25 µg/mL,12.5 µg/mL,
COc1ccc(C2CC(c3ccc(-n4cccc4)cc3)=NN2C(C)=O)c(OC)c1 (configuration not stated),25 µg/mL,12.5 µg/mL,
CC(=O)N1N=C(c2ccc(-n3cccc3)cc2)CC1c1ccccc1 (configuration not stated),50 µg/mL,50 µg/mL,
COc1ccc(-c2cc(-c3ccc(-n4cccc4)cc3)on2)cc1OC,25 µg/mL,25 µg/mL,
O=C(/C=C/c1c(Cl)cccc1Cl)c1ccc(-n2cccc2)cc1,25 µg/mL,50 µg/mL,
O=C(/C=C/c1ccccc1Br)c1ccc(-n2cccc2)cc1,50 µg/mL,25 µg/mL,
c1ccc(Oc2cccc(-c3cc(-c4ccc(-n5cccc5)cc4)on3)c2)cc1,50 µg/mL,50 µg/mL,

Structure (SMILES),MIC (Staphylococcus aureus),MIC (Escherichia coli),inhibition [1]
Clc1cccc(-c2cc(-c3ccc(-n4cccc4)cc3)on2)c1Cl,50 µg/mL,25 µg/mL,
Brc1cccc(-c2cc(-c3ccc(-n4cccc4)cc3)on2)c1,25 µg/mL,25 µg/mL,
O=C(/C=C/c1ccc(F)cc1)c1ccc(-n2cccc2)cc1,25 µg/mL,12.5 µg/mL,
Cc1ccc(C)n1-c1ccccc1NC(=S)Nc1cccc(Cl)c1,0.2 µg/mL,0.4 µg/mL,
CCn1cc(C(=O)O)c(=O)c2cc(F)c(N3CCNCC3)cc21 [NORFLOXACIN],2.02 µg/mL,4 µg/mL,
O=C(/C=C/c1ccccc1Cl)c1ccc(-n2cccc2)cc1,25 µg/mL,50 µg/mL,
Cc1ccc(NC(=S)Nc2ccccc2-n2c(C)ccc2C)cc1,0.4 µg/mL,6.25 µg/mL,
O=C(/C=C/c1ccccc1O)c1ccc(-n2cccc2)cc1,50 µg/mL,50 µg/mL,
O=C(/C=C/c1ccccc1)c1ccc(-n2cccc2)cc1,25 µg/mL,25 µg/mL,
CC(=O)N1N=C(c2ccc(-n3cccc3)cc2)CC1c1ccc(Cl)cc1Cl (configuration not stated),50 µg/mL,25 µg/mL,
Cc1ccc(-c2cc(-c3ccc(-n4cccc4)cc3)on2)cc1,25 µg/mL,12.5 µg/mL,
COc1ccc(/C=C/C(=O)c2ccc(-n3cccc3)cc2)cc1OC,12.5 µg/mL,12.5 µg/mL,
Cc1ccc(C)n1-c1ccccc1NC(=S)Nc1ccc([N+](=O)[O-])cc1,0.2 µg/mL,0.4 µg/mL,
c1coc(-c2cc(-c3ccc(-n4cccc4)cc3)on2)c1,50 µg/mL,25 µg/mL,
CC(=O)N1N=C(c2ccc(-n3cccc3)cc2)CC1c1cccc(Cl)c1Cl (configuration not stated),25 µg/mL,50 µg/mL,
CC(=O)N1N=C(c2ccc(-n3cccc3)cc2)CC1c1ccc(C)cc1 (configuration not stated),25 µg/mL,12.5 µg/mL,
Cc1ccc(C)n1-c1ccccc1NC(=S)Nc1ccccc1,0.8 µg/mL,0.2 µg/mL,
CC(=O)N1N=C(c2ccc(-n3cccc3)cc2)CC1c1c(Cl)cccc1Cl (configuration not stated),25 µg/mL,50 µg/mL,
CC(=O)N1N=C(c2ccc(-n3cccc3)cc2)CC1c1ccco1 (configuration not stated),50 µg/mL,100 µg/mL,

Structure (SMILES),MIC (Staphylococcus aureus),MIC (Escherichia coli),inhibition [1]
CC(C)c1ccc(/C=C/C(=O)c2ccc(-n3cccc3)cc2)cc1,12.5 µg/mL,12.5 µg/mL,
Brc1ccccc1-c1cc(-c2ccc(-n3cccc3)cc2)on1,50 µg/mL,50 µg/mL,
Cc1ccc(C)n1-c1ccccc1NC(=S)Nc1ccccc1Br,1.6 µg/mL,0.8 µg/mL,
O=C(/C=C/c1cccc(Oc2ccccc2)c1)c1ccc(-n2cccc2)cc1,50 µg/mL,50 µg/mL,
Cc1ccc(C)n1-c1ccccc1NC(=S)Nc1ccc(Cl)c(Cl)c1,0.2 µg/mL,0.2 µg/mL,13%
O=C(/C=C/c1ccc(Cl)cc1Cl)c1ccc(-n2cccc2)cc1,50 µg/mL,50 µg/mL,
Clc1ccc(-c2cc(-c3ccc(-n4cccc4)cc3)on2)cc1,25 µg/mL,25 µg/mL,
CC(=O)N1N=C(c2ccc(-n3cccc3)cc2)CC1c1cccc(Br)c1 (configuration not stated),50 µg/mL,25 µg/mL,
CC(=O)N1N=C(c2ccc(-n3cccc3)cc2)CC1c1cccc(Oc2ccccc2)c1 (configuration not stated),100 µg/mL,50 µg/mL,
O=C(/C=C/c1cccc(Br)c1)c1ccc(-n2cccc2)cc1,50 µg/mL,25 µg/mL,
Clc1ccccc1-c1cc(-c2ccc(-n3cccc3)cc2)on1,50 µg/mL,50 µg/mL,
CC(=O)N1N=C(c2ccc(-n3cccc3)cc2)CC1c1ccccc1Cl (configuration not stated),50 µg/mL,25 µg/mL,
O=C(/C=C/c1cccc(Cl)c1Cl)c1ccc(-n2cccc2)cc1,25 µg/mL,50 µg/mL,
COc1ccc(/C=C/C(=O)c2ccc(-n3cccc3)cc2)cc1,25 µg/mL,12.5 µg/mL,
CC(=O)N1N=C(c2ccc(-n3cccc3)cc2)CC1c1ccccc1Br (configuration not stated),100 µg/mL,50 µg/mL,
O=C(/C=C/c1ccc(Cl)cc1)c1ccc(-n2cccc2)cc1,50 µg/mL,50 µg/mL,
Clc1ccc(-c2cc(-c3ccc(-n4cccc4)cc3)on2)c(Cl)c1,25 µg/mL,50 µg/mL,
Cc1ccc(C)n1-c1ccccc1NC(=S)Nc1ccc(Cl)cc1,0.2 µg/mL,0.2 µg/mL,inactive
